Screening results (PubChem BioAssay)
The list is not random: actives were taken first. Their share in the collection is about 2%.
STEP inh = STEP phosphatase inhibitors, primary screen, biochemical, fluorescence intensity, uHTS. Tyrosine-protein phosphatase non-receptor type 5 (Homo sapiens), P54829. recombinant STEP, OMFP fluorogenic substrate. inhibition, % at 20 µM. actives 0.25% (n = 360,000);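 active = inhibition at 20 µM, scaled per plate between control wells, above about 37%, limit read from the data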;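 also: 0% = DMSO with enzyme and substrate and 100% = substrate only without enzyme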
Target sequence (P54829 whole entry, looked up): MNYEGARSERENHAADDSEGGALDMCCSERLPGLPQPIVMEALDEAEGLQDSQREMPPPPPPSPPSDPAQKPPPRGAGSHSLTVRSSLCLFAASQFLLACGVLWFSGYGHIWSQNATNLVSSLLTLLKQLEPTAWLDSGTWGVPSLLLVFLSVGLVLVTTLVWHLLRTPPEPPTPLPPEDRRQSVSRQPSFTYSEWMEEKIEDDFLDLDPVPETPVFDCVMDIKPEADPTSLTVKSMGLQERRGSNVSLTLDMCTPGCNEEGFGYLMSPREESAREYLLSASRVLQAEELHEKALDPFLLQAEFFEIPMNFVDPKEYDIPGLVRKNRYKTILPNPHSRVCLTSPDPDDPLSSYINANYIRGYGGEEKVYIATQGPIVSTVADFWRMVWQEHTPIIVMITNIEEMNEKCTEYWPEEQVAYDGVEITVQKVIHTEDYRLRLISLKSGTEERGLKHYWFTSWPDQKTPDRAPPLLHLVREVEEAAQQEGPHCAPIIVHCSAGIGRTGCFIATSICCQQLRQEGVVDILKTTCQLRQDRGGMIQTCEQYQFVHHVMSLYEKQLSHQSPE
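Assay system: isolated STEP enzyme / Timing: 20 min at room temperature, dark / Doses: 20 µM, 1% DMSO / Technique: fluorescence intensity, excitation 480 nm, emission 540 nm / Reagent: fluorogenic phosphatase substrate OMFP at 25 µM final / Measure: percent inhibition scaled to no-enzyme and uninhibited-enzyme controls, plate-pattern corrected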
CSN deneddyl inh = inhibitors of CSN-mediated cullin deneddylation, primary screen, biochemical, fluorescence polarization, uHTS; COP9 signalosome complex subunit 5 (Homo sapiens), Q92905; actives 0.38% (n = 360,000); inhibition, % at 12.5 µM; Purified CSN, SCF-Nedd8-OG deneddylation;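 active = pattern-corrected inhibition above about 35%, with an unprinted fluorescence ratio check between 0.5 and 1.5, limit read from the data, passing the limit was not always enough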;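 also: 0% = enzyme with substrate and 100% = substrate without enzyme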
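Test system: Human Csn5 produced in HEK293T cells | Compound: 12.5 µM single point | Times: 90 min, room temperature | Signal: Fluorescence polarization readout | Read-out basis: % inhibition of substrate cleavage by Csn5 | Controls: no-enzyme wells high, enzyme-with-substrate wells low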
Scp1 inh = Scp-1 phosphatase inhibitors, primary screen, biochemical, colorimetric, uHTS; Carboxy-terminal domain RNA polymerase II polypeptide A small phosphatase 1 (Homo …; Recombinant Scp1, phosphopeptide, malachite green phosphate absorbance; inhibition, % at 20 µM; actives 0.88% (n = 340,000); AID 493091, 2011;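 active = inhibition above about 50% at 20 µM, limit read from the data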;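 also: plate controls were DMSO wells with enzyme for no effect and wells lacking enzyme for full effect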
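Times: enzyme reaction 45 min at room temperature, colour 5 min, stabilisation 30 min. Material: SCP-1 catalytic fragment, aa 76-261. Medium: Acidic Tris acetate buffer with magnesium and detergent. Signal: colorimetric free-phosphate detection, absorbance 630 nm. Read-out basis: % inhibition of SCP-1 phosphate liberation. Reagent: Phosphorylated 17-residue peptide substrate.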
SUMO1-SIM PPI = modulators of SUMO1 protein-protein interactions, primary screen, biochemical, uHTS; Small ubiquitin-related modifier 1 (Homo sapiens), P63165; SUMO1 binding to a labelled peptide, TR-FRET, 1 h; inhibition, % at 20 µM; actives 0.33% (n = 360,000); in the data active = inhibition above about 37%
Target sequence (P63165 whole entry, looked up): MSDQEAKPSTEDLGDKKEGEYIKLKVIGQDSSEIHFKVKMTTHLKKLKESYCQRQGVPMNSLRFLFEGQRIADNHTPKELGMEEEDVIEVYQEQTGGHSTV
DNMT1 block = human DNMT1 methyltransferase inhibitors, primary screen, biochemical, molecular beacon, fluorescence, HinP1I cleavage, uHTS. DNA (cytosine-5)-methyltransferase 1 (Homo sapiens), P26358. inhibition (reported as % activation of signal), % at 10 µM. actives 0.83% (n = 360,000); in the data active = inhibition above about 50%
LMPTP inh = LMPTP phosphatase inhibitors, primary screen, biochemical, fluorescence intensity, uHTS; Low molecular weight phosphotyrosine protein phosphatase (Homo sapiens), P24666; inhibition, % at 20 µM; AID 651560, 2012; actives 0.22% (n = 360,000); recombinant LMPTP-A, OMFP fluorogenic substrate;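 active = compounds that cut the enzyme signal by at least half of the control window in the single-dose screen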;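 also: plate controls were DMSO wells with enzyme plus substrate for no effect and substrate without enzyme for full effect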
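Test system: LMPTP-A phosphatase enzyme; input: 0.625 nM LMPTP-A final; reagent: OMFP substrate, 400 µM final; compound dosing: 20 µM single dose, 3% DMSO; incubation: 50 min dark incubation at room temperature; measured by: endpoint fluorescence intensity from OMFP dephosphorylation; measure: % inhibition relative to no-enzyme and uninhibited control wells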
DNMT1 inh conf = DNMT1 methyltransferase inhibitor retest, confirmation, biochemical, molecular beacon, fluorescence, single concentration. shares compounds with DNMT1 block. DNMT1 molecular beacon HinP1I cleavage. inhibition, % at 10 µM. actives 8% (n = 2,300). AID 602385, 2012;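 active = average inhibition of at least 30% in the single-concentration confirmation test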
Beacon interf = beacon fluorescence artifact counter-screen. actives 1% (n = 2,300). AID 602387. activation (fluorescence interference), % at 10 µM. DNMT1 molecular beacon spectral interference counterscreen, fluorescence 485/520. shares compounds with DNMT1 block;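 active = activation of at least 30% at 10 µM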;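 also: DNMT1 catalytic domain with a HinP1I cleavage step and a FAM/dabcyl DNA beacon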
Numbers without * were called inactive.

What do the screens show for `Cc1cc(NC(=O)c2c(Br)c(C)nn2C)no1`?
STEP inh: -2; CSN deneddyl inh: -14; Scp1 inh: 0; SUMO1-SIM PPI: 2; DNMT1 block: 0; LMPTP inh: -1

How did Cc1ccccc1NC(=O)Cc1nnc(N)s1 do in these assays?
STEP inh: -2; CSN deneddyl inh: -2; Scp1 inh: -4; SUMO1-SIM PPI: -1; DNMT1 block: -4; LMPTP inh: -1

How did Cn1nc([N+](=O)[O-])c2c(-c3nc4ccccc4s3)c(N)n(C3CCCCC3)c2c1=O do in these assays?
STEP inh: 10; CSN deneddyl inh: 1; Scp1 inh: 6; SUMO1-SIM PPI: -8; DNMT1 block: 62*; LMPTP inh: 3; DNMT1 inh conf: 1; Beacon interf: 5

How did Cc1cc(=O)oc2cc(NC(=O)COc3ccccc3[N+](=O)[O-])ccc12 do in these assays?
STEP inh: 10; CSN deneddyl inh: 71*; Scp1 inh: 40; SUMO1-SIM PPI: 31; DNMT1 block: 72*; LMPTP inh: 5; DNMT1 inh conf: 4; Beacon interf: -2

Results for Cc1cc(C)c2c(=O)n3c(nc2c1)C(Cc1ccccc1)NC(=O)c1cc2ccccc2cc1-3 (stereo not drawn) ?
STEP inh: 0; CSN deneddyl inh: 1; SUMO1-SIM PPI: 4; DNMT1 block: 0; LMPTP inh: -1

Results for CCOc1cc(/C=C2\CCCc3c2nc2ccccc2c3C(=O)O)ccc1OC ?
STEP inh: -50; CSN deneddyl inh: -18; Scp1 inh: -7; SUMO1-SIM PPI: 8; DNMT1 block: 61*; LMPTP inh: -6; DNMT1 inh conf: 2; Beacon interf: 1

Results for Cc1ccc(-c2nnn3c2nc(NCCc2ccc(S(N)(=O)=O)cc2)c2ccccc23)cc1 ?
STEP inh: 2; CSN deneddyl inh: 36*; Scp1 inh: -2; SUMO1-SIM PPI: -4; DNMT1 block: 89*; LMPTP inh: 21; DNMT1 inh conf: 7; Beacon interf: -2

How did COc1cc(/C=C2/C(=O)NN(c3ccc(F)cc3)C2=O)cc(Cl)c1O do in these assays?
STEP inh: 3; CSN deneddyl inh: 14; Scp1 inh: -6; SUMO1-SIM PPI: -44; DNMT1 block: 5; LMPTP inh: 4

Results for COc1cccc(-c2cnc(C(O)c3ccc(Cl)c(Cl)c3)[nH]2)c1 (stereo not drawn) ?
STEP inh: -2; CSN deneddyl inh: 0; SUMO1-SIM PPI: 1; DNMT1 block: -3; LMPTP inh: 0

Results for COc1ccc(/C=C2\SC(=S)N(CCCC(=O)Nc3cc(C)on3)C2=O)cc1OC ?
STEP inh: -4; CSN deneddyl inh: 14; Scp1 inh: -7; SUMO1-SIM PPI: -13; DNMT1 block: -3; LMPTP inh: 0

What do the screens show for `O=c1[nH]c2cc(O)ccc2c2ccccc12`?
STEP inh: -2; CSN deneddyl inh: -3; SUMO1-SIM PPI: 7; DNMT1 block: 1; LMPTP inh: -1

How did O=C(Cn1cccc1C(=O)c1ccccc1)NCc1ccc(F)cc1 do in these assays?
STEP inh: 4; CSN deneddyl inh: -3; Scp1 inh: -6; SUMO1-SIM PPI: 5; DNMT1 block: 1; LMPTP inh: 0

Results for COc1ccc(C2=NN(c3nc(-c4ccccc4)c(CC(=O)O)s3)C(c3ccco3)C2)cc1 (stereo not drawn) ?
STEP inh: -1; CSN deneddyl inh: 43*; Scp1 inh: 10; SUMO1-SIM PPI: 4; DNMT1 block: 56*; LMPTP inh: 2; DNMT1 inh conf: 4; Beacon interf: 1

Results for Oc1c(Cl)cc(Cl)cc1CNc1nccs1 ?
STEP inh: -2; CSN deneddyl inh: 4; Scp1 inh: -5; SUMO1-SIM PPI: 26; DNMT1 block: -1; LMPTP inh: 0

How did Cc1cc(Br)cn2c(Cc3ccsc3)c(-c3ccco3)nc12 do in these assays?
STEP inh: 1; CSN deneddyl inh: 7; SUMO1-SIM PPI: 8; DNMT1 block: 52*; LMPTP inh: 6; DNMT1 inh conf: 3; Beacon interf: 2

How did CC(C)n1c(=O)c2ccccc2n1Cc1cn(Cc2cccs2)nn1 do in these assays?
STEP inh: 1; CSN deneddyl inh: 0; SUMO1-SIM PPI: 2; DNMT1 block: 5; LMPTP inh: -1

What do the screens show for `CC(=O)Oc1ccc(N(C(C)=O)S(=O)(=O)c2ccc(C)cc2)c2ccccc12`?
STEP inh: 10; CSN deneddyl inh: 0; Scp1 inh: -14; SUMO1-SIM PPI: -4; DNMT1 block: 1; LMPTP inh: 0

What do the screens show for `Cn1cccc1CC(=O)N/N=C/c1cccc([N+](=O)[O-])c1`?
STEP inh: -2; CSN deneddyl inh: 3; Scp1 inh: 1; SUMO1-SIM PPI: -6; DNMT1 block: 94*; LMPTP inh: 0; DNMT1 inh conf: 3; Beacon interf: 6

How did CCOc1ccc(N(CC(=O)N2CCCC2)S(=O)(=O)c2ccc(F)cc2)cc1 do in these assays?
STEP inh: 0; CSN deneddyl inh: -2; Scp1 inh: 1; SUMO1-SIM PPI: -2; DNMT1 block: -1; LMPTP inh: 0

Results for Cn1c(CC(=O)NN)c(Sc2ccccc2)c2ccccc21 ?
STEP inh: 1; CSN deneddyl inh: -4; Scp1 inh: -10; SUMO1-SIM PPI: -1; DNMT1 block: 7; LMPTP inh: 2

How did OC1CCCN(Cc2ccc3ccc4cccc5ccc2c3c45)C1 (stereo not drawn) do in these assays?
STEP inh: 0; CSN deneddyl inh: -1; Scp1 inh: 0; SUMO1-SIM PPI: -22; DNMT1 block: 65*; LMPTP inh: 0; DNMT1 inh conf: 1; Beacon interf: 0

What do the screens show for `O=C(CNC(=O)c1ccc(Cl)cc1)NC(CO)c1ccccc1` (stereo not drawn)?
STEP inh: -2; CSN deneddyl inh: -4; Scp1 inh: -6; SUMO1-SIM PPI: -3; DNMT1 block: 3; LMPTP inh: 0
